Source: PubChem BioAssay
Shown are actives, neighbours in structure and some others; about 1.1% of the full set was active somewhere.
HCV core dimer: blocks dimerization of HCV core protein | TR-FRET GST/Flag-core106 dimerization, 1536-well | inhibition, % at 5 µM | 300,000 compounds, 0.33% hits | AID 1899;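 active = inhibition above the mean of all tested compounds plus 3 SD, set per screening campaign, cut at about 45% in these data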
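Assay system: GST-tagged and Flag-tagged HCV core protein residues 1-106 / Times: compound-protein-antibody incubation 4 h at 22.5 °C / Signal: time-resolved FRET, ex 340 nm, em 617 and 671 nm / Evaluation: % inhibition based on acceptor/donor emission ratio / Benchmarks: wells lacking GST-core106 and wells with excess unlabelled core106 / Repeats: singlicate, one well per compound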
MT1-MMP act inh: inhibitors of human MT1-MMP activation | AID 651647 | GFP/RFP ratio change, % at 20 µM | 360,000 compounds, 0.061% hits | HT1080 RFP-PRO-GFP cells, GFP/RFP ratio fluorescence, overnight; percent of plate control window, DMSO zero;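 active = GFP/RFP ratio change of at least 30% with cell ATP level not reduced by more than half and red fluorescence within 50% of control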
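Material: RFP-PRO-GFP reporter HT1080 cells. Dosing: single-point 20 µM compound, 1% DMSO. Controls: DMSO and RFP-L50D-GFP cell wells. Timing: cells overnight before dosing, compound overnight, 37 °C, 5% CO2. Measure: GFP/RFP fluorescence ratio.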
NR2E3 ag-1: agonists of human NR2E3 nuclear receptor; Q9Y5X4; CHO-S Gal4-NCOR/VP16-NR2E3 two-hybrid, luciferase; inhibition of corepressor binding, % at 3.98 µM; 360,000 compounds, 0.35% hits;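 active = inhibition above the mean of all tested compounds plus 3 SD, cut at about 70% in these data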;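 note: 0% = DMSO with NR2E3 transfected cells and 100% = cells lacking NR2E3 construct; higher means lower luciferase signal from less NR2E3 corepressor binding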
DAGLB inhibitor: blocks human DAGLB lipase activity; Q8NCG7; AID 504411; inhibition, % at 5.17 µM; HEK293T DAGLB membrane lysate, EnzChek fluorogenic substrate; 340,000 compounds, 0.059% hits; in the data active = inhibition above about 34%;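 note: 0% = enzyme with vehicle and 100% = wells lacking enzyme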
NR2E3 ag-2: agonists of human nuclear receptor NR2E3; Q9Y5X4; GST-NR2E3/biotin-RetCOR TR-FRET, 1536-well; inhibition of corepressor binding, % at 4.78 µM; 320,000 compounds, 0.12% hits; AID 2300;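 active = percent inhibition above the cutoff of mean plus 3 SD of all tested compounds, set per screening campaign, cut at about 20% in these data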;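 note: 0% = DMSO wells and 100% = biotin wells as full block of FRET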
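Material: NR2E3–RetCOR corepressor complex | Quantity: 1.35 nM GST-tagged NR2E3 final | Schedule: 5 h at 4 °C | Replication: Singlicate compound wells | Reagent: RetCOR corepressor, biotinylated, 7 nM | Controls: Biotin wells as high control, 0.6% DMSO wells as low control | Signal: TR-FRET, Eu(K)-anti-GST donor, streptavidin-D2 acceptor, ex 340, em 617/671 nm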
Vif imaging: inhibitors of HIV Vif. HEK293T cells, Vif self-association by quenched fluorescence, imaging, 24 h. inhibition, % at 7.49 µM. 340,000 compounds, 0.35% hits; in the data active = inhibition above about 50%, passing the limit was not always enough
DAGLB inh conf: DAGLB (human) inhibition, confirmation screen; shares compounds with DAGLB inhibitor; HEK293T DAGLB membrane lysate, EnzChek fluorogenic substrate; inhibition, % at 5.17 µM; 190 compounds, 73% hits; AID 504445;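 active = mean inhibition over triplicate wells above a set limit taken from the primary lipase screen, cut at about 34% in these data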;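 note: 0% = DAGLB with DMSO and 100% = wells lacking DAGLB enzyme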
* hit, by the source's call; / = no result shown.

SMILES	HCV core dimer	MT1-MMP act inh	NR2E3 ag-1	DAGLB inhibitor	NR2E3 ag-2	Vif imaging	DAGLB inh conf
O=C(c1cc(O)c(O)c([N+](=O)[O-])c1)c1ccccc1F	8	13	-19	38*	3	-1	23
COc1ccc(CN2CCN(C(=O)C3CCN(C(=O)Nc4ccccc4)CC3)CC2)cc1OC	/	4	-13	-1	/	-2	/
CC(C)(C)[C@H](NC(=O)c1ccc(N)c(Cl)c1)C(=O)N1CCC[C@H]1C(=O)N[C@H](C#N)CC(=O)O	/	1	-5	/	/	-9	/
COC[C@@H]1CCCN1[C@@H]1CS(=O)(=O)N[C@H]1COCc1ccccc1	/	1	5	/	/	/	/
CCN(CCCNc1cc2c(c(N)c1S(=O)(=O)O)C(=O)c1ccccc1C2=O)c1ccccc1	/	17	-32	36*	/	-4	39*
COc1cc(/C=N/Nc2ccccc2[N+](=O)[O-])cc(OC)c1O	-19	12	-47	39*	-1	-15	49*
Cc1ncoc1C(=O)NC1CCCc2c1cnn2-c1cc(F)cc(F)c1 (stereo unspecified)	/	5	9	-5	/	0	/
C/C(=N\NC(=S)NCCc1ccccc1)c1ccc(C#N)cc1	1	7	20	-2	1	30	/
COc1ccc(N)cc1-n1c(C)ccc1C	-3	/	7	3	-2	-9	/
Nc1nc(-c2ccccc2)c(N=Nc2cccnc2)s1	-5	19	11	51*	-1	8	50*
COc1ccc(C2/C=C\CN(C(=O)c3ccc(C)cc3)[C@H](Cc3ccccc3)C(=O)N2Cc2ccc(F)cc2)cc1 (stereo partly specified)	16	-8	-16	40*	1	-15	39*
Cc1ccc(-n2c(O)c(/C=N/Nc3ccc(S(=O)(=O)N4CCOCC4)cc3[N+](=O)[O-])c3ccccc3c2=O)c(C)c1	16	-8	-3	35*	-1	-9	46*
C/C(=N\Nc1ccc(S(N)(=O)=O)cc1[N+](=O)[O-])c1ccc2c(c1)OCO2	/	6	18	37*	/	-5	42*
CCOc1ccc(Nc2nnc(SCc3nc4ccccc4c(=O)[nH]3)s2)cc1	9	-4	-25	60*	-1	-4	74*
COc1cc([N+](=O)[O-])ccc1NC(=O)CCCOc1cc(C)ccc1C	2	4	-6	1	2	8	/
N#C/C(=C/c1ccc(O)c(O)c1)C(=O)NCc1ccc(Cl)cc1	-7	-7	-15	45*	2	33	24
Cn1c(-c2ccccc2)cc2ccccc21	4	1	-6	-5	4	-8	/
CCC(C)C(NC(=O)C(Cc1ccc(O)cc1)NC(=O)OCc1ccccc1)C(=O)OC (stereo unspecified)	/	1	-3	/	/	-2	/
O=C(Nc1ccccc1C(=O)O)c1cc(S(=O)(=O)Nc2ccccc2)ccc1Cl	8	-1	-46	8	-1	10	/
COC(=O)C1=COC(OC2OC(CO)C(O)C(O)C2O)C2C(C)CC(=O)C12 (stereo unspecified)	/	-1	-4	/	/	5	/
O=C(NC(C(=O)N/N=C/c1cccc2ccccc12)c1n[nH]c(=O)c2ccccc12)c1ccccc1 (stereo unspecified)	14	3	-2	39*	-3	-7	40*
CCOC(=O)[C@]12CCC=C1N(CCC1=CCCCC1)C(=O)[C@H](CC(=O)NCc1cccs1)C2	/	4	-9	/	/	/	/
COc1ccc(NC(=O)c2nnn(CC(=O)Nc3ccc4c(c3)OCO4)c2N)cc1OC	15	0	3	1	1	16	/
Cc1ccc(NC(=O)c2ccc(OCc3c(C)noc3C)cc2)cc1C	/	-3	-24	-3	/	-18	/
COc1ccc(S(=O)(=O)N2CCOCC2)cc1N=Nc1sc(N)nc1-c1ccccc1	-9	18	18	56*	-1	-4	92*
CN(C)c1ccc(N=Nc2ccc(S(N)(=O)=O)cc2)cc1	-34	17	-132	39*	3	1	39*
